Screening results (PubChem BioAssay)
Sampled rows, rich in hits. Any-hit rate of the full collection: about 1.1%.
SR-BI DiI inh: inhibitors of SR-BI mediated HDL lipid uptake, primary screen, ldlA[mSR-BI] cells, fluorescence, single point | Scavenger receptor class B member 1 (Mus musculus), Q61009 | ldlA[mSR-BI] CHO cells, DiI-HDL uptake fluorescence, 3 h | inhibition, % at 12.5 µM | 320,000 tested, 0.96% active;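 active means mean replicate inhibition of at least 70% and a set share of replicates each scoring 70 or more; inconclusive means meets just one of the two criteria; inactive means fails both criteria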;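 further: 0% = median of neutral control wells and 100% = median of positive control wells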
GSK3A inh: blockers of GSK3A enzyme activity – biochemical, luminescence, cell-free homogeneous, HTS, primary screen; inhibition, % at 10 µM; Glycogen synthase kinase-3 alpha (Homo sapiens), P49840; 320,000 tested, 0.1% active; GSK-3 alpha kinase, ADP-Glo luminescence, 60 min;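 active means more than half of replicates show inhibition above 20%; inconclusive means some but at most half of replicates above 20% inhibition; inactive means no replicate shows inhibition above 20%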;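 further: GST-tagged GSK-3 alpha with peptide substrate and 25 µM ATP; 0% = DMSO neutral wells and 100% = GW8510 positive control wells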
CDK5 inh: inhibitors of human CDK5/p35 kinase, primary screen, biochemical, single concentration. Cyclin-dependent kinase 5 (Homo sapiens) + Cyclin-dependent kinase 5 activator 1 (Homo …. Recombinant CDK5/p35, ADP-Glo luminescence, 60 min. inhibition, % at 10 µM. 330,000 tested, 0.01% active. AID 488839, 2010;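 active means highest replicate inhibition of at least 50% and at least 75% of replicates reaching 50%; inconclusive means only one of the two criteria met; inactive means both criteria failed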;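 further: plate controls were DMSO neutral control for no effect and GW8510 at 10 µM for full effect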
Target sequence (Q00535 whole entry, looked up): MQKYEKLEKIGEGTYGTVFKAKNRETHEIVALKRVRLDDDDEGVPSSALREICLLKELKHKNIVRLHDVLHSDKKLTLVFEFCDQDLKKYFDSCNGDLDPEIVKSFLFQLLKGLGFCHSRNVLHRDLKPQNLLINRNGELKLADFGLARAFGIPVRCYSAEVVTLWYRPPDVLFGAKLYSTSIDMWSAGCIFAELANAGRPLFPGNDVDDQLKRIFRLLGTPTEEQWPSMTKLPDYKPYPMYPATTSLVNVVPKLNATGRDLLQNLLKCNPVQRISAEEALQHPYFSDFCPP
Target sequence (Q15078 whole entry, looked up): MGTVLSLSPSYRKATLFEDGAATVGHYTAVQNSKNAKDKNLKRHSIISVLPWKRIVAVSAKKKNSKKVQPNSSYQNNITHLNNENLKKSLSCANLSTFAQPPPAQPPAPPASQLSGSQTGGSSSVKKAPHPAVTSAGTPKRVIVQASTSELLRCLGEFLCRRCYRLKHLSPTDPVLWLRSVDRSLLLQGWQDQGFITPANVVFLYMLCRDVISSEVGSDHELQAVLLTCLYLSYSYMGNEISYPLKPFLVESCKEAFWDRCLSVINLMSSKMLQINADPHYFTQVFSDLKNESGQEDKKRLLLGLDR
SR-BI uptake up: activators of SR-BI mediated DiI-HDL uptake, primary screen, ldlA[mSR-BI] CHO cells, DiI fluorescence | 3 h; 100 = double the neutral-control signal | activation, % at 12.5 µM | 320,000 tested, 0.096% active;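 active means mean replicate activation of at least 60% and every replicate at or above 60%; inconclusive means mean or all-replicate condition met, but not both; inactive means mean below 60% and not all replicates reaching 60%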;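 further: 0% = median plate neutral-control signal and 100% = twice that signal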
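System: LDL receptor-deficient CHO ldlA cells overexpressing murine SR-BI | Timing: 3 h uptake period with compound, 37 °C | Medium: HEPES-buffered (25 mM, pH 7.4) F12 plus 0.5% BSA | Dosing: Single-point compound dose | Signal: Bottom-read fluorescence, 550/595 nm | Read-out: Retained DiI signal reflecting DiI-HDL uptake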
GSK3B inh: human GSK3beta kinase inhibitors, primary screen, biochemical, cell-free homogeneous, HTS; Glycogen synthase kinase-3 beta (Homo sapiens), P49841; GST-GSK3beta kinase, ADP-Glo luminescence, 60 min; stronger effect = lower value; activity score (negative = inhibition), % at 10 µM; 300,000 tested, 0.038% active; AID 2097, 2009;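 active means more than half of replicate wells score below -50%, meaning over 50% inhibition versus plate controls; inconclusive means some replicates but at most half score below -50%; inactive means no replicate scores below -50%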;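 further: 0% = median DMSO wells and -100% = median GW8510 positive control wells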
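Test system – GST-tagged human GSK3beta kinase, cell-free · Incubation – 60 min enzyme reaction, room temperature · Signal – ADP-Glo luminescence · Also added – peptide substrate and ATP at 25 µM · Controls – DMSO neutral wells and GW8510 at 20 µM as positive · Buffer or medium – Tris/MgCl2 kinase buffer · Measure – Luminescence-derived activity versus plate DMSO and GW8510 wells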
* marks the source's active call; other numbers are inactive results; ? = inconclusive; . = no result shown.

SMILES | SR-BI DiI inh | GSK3A inh | CDK5 inh | SR-BI uptake up | GSK3B inh
COc1ccc(/C=C(/NC(=O)c2ccccc2)C(=O)N/N=C/c2sccc2C)cc1 | 78* | -2 | -2 | -78 | -3
Cc1ccc(-c2c(C)cc3oc(=O)cc(-c4ccccc4)c3c2C)cc1 | 78* | . | -2 | -78 | .
Cc1cccc(-c2cc3nc(-c4ccccc4)cc(N4CCC5(CC4)OCCO5)n3n2)c1 | 83* | -4 | -2 | -83 | -2
CCC(=O)Nc1ccc(Cl)c(NC(=O)c2ccc(Br)o2)c1 | 76* | 0 | -1 | . | 0
O=C(COC(=O)C1CC2C=CC1C2)NCCc1ccccc1 (configuration not stated) | -240 | -2 | -1 | 240* | 4
Cc1ccc(COc2ccc(/C=N/NC(=O)c3nnn(-c4nonc4N)c3COc3ccc(F)cc3)cc2)cc1 | 71* | 0 | 0 | -71 | -1
O=C(COc1cccc2cccnc12)N/N=C/c1ccccc1O | . | -3 | -1 | . | -1
COc1ccc2nc(-c3ccccc3)cc(C(=O)OCC(=O)NC3CC3)c2c1 | 25 | . | 1 | -25 | .
CC(=O)Nc1ccc(NC(=O)c2cc(C3CC3)nc3c2cnn3C(C)C)cc1 | ? | . | 1 | -75 | .
CNC(=O)c1c(NC(=O)c2ccc(N3C(=O)CCC3=O)cc2)sc2c1CCCC2 | 87* | -1 | -2 | -87 | 4
Cc1cccc(N=C2NC(=O)S/C2=C\c2ccco2)c1 | 56 | -5 | -1 | -56 | -1
CCC1Nc2ncnc(N3CCCCC3)c2N(Cc2ccc(OC)cc2)C1=O (configuration not stated) | -13 | 0 | -1 | 13 | .
Cc1ccc(OCCn2cc(/C=C(\C#N)C(=O)NCC3CCCO3)c3ccccc32)cc1C (configuration not stated) | 76* | -3 | 0 | -76 | 1
O=[N+]([O-])c1cccc(-c2cc(-c3cc(Br)ccc3O)[nH]n2)c1 | 86* | -1 | 2 | -86 | 2
Cc1occc1C(=O)Nc1sc2c(c1C(N)=O)CCCCC2 | 73* | -1 | -1 | -73 | 4
C/C(=N\NC(=O)c1nnn(-c2nonc2N)c1-c1ccc2c(c1)OCO2)c1ccccc1 | -10 | 3 | 1 | 10 | 1
COc1ccc(N2CC(C(=O)NCCc3ccc(OC)c(OC)c3)CC2=O)cc1 (configuration not stated) | 0 | -1 | -1 | 0 | 2
COc1ccc(-c2cc(C(=O)OCC(=O)NC3CC3)c3ccccc3n2)cc1OC | 72* | -6 | 1 | -72 | .
COc1cccc(C(=O)N2N=C(c3cccc(OC)c3)CC2(O)C(F)(F)F)c1 (configuration not stated) | -8 | -2 | -3 | 8 | 2
Fc1cccc(-c2cc3nc(-c4ccccc4)cc(N4CCC5(CC4)OCCO5)n3n2)c1 | 26 | -3 | 1 | -26 | -1
O=C(COC(=O)C1CC1)NCCc1ccccc1 | 0 | 1 | -2 | 0 | .
COc1ccc(-c2cc(C(=O)Nc3c(C)n(C)n(-c4ccccc4)c3=O)c3ccccc3n2)c(OC)c1 | 69 | -2 | 0 | -69 | 4
CSc1ccc(Cl)c(C(=O)NNC(=O)c2cccs2)c1 | 8 | 5 | -1 | -8 | .
Cc1[nH]c2ccc(F)cc2c1CCN(Cc1cccnc1)C(=S)Nc1cccc(F)c1 | 26 | 0 | -2 | -26 | -2
CCOc1ccccc1/C=N/NC(=O)c1nnn(-c2nonc2N)c1CN1CCCC1 | 12 | 109* | -1 | -12 | -86*
SMILES | SR-BI DiI inh | GSK3A inh | CDK5 inh | SR-BI uptake up | GSK3B inh
COc1cc(OC)c(NC(=S)Nc2cc(Cl)cc(Cl)c2)cc1Cl | 66 | -1 | -1 | -66 | 4
CC(=O)c1ccc(NC(=O)COC(=O)CCC(=O)c2cccs2)cc1 | -270 | 1 | 1 | 270* | -2
CCOc1cc(C(=O)Nc2cc(C(=O)OC)ccc2C)ccc1OCC(=O)N1CCOCC1 | 73* | -3 | 0 | -73 | .
CCOC(=O)C1CCN(C(=O)c2ccc(OCC(=O)Nc3cccc(C(F)(F)F)c3)c(OC)c2)CC1 | ? | -1 | 1 | -70 | 2
O=C(Nc1ncc([N+](=O)[O-])s1)C1CCN(S(=O)(=O)c2cnc[nH]2)CC1 | -13 | 51* | 1 | 13 | -2
Cc1ccc(-c2cc(C(=O)N/N=C/c3c(C)nn(C)c3C)c3ccccc3n2)cc1C | 86* | 3 | 1 | -86 | -9
COc1cccc(/C=N/NC(=O)c2ccc(-c3ccccc3)cc2)c1O | 123* | -3 | 0 | -123 | -1
O=[N+]([O-])c1ccc(Cl)cc1NCc1cccnc1 | . | 2 | 0 | . | -4
COc1ccccc1/C=C/C(=O)Nc1cccc(S(=O)(=O)NC2=NCCCCC2)c1 | 72* | -1 | 0 | -72 | 0
CC(=O)c1c(C)[nH]c(C(=O)N2c3ccccc3CC2C)c1C (configuration not stated) | 72* | 2 | 2 | -72 | 1
CCCC1=C(C(=O)OCC)C(c2cccs2)n2ncnc2N1 (configuration not stated) | 0 | 61* | -2 | 0 | -42
COc1ccc2cc(C(c3nnnn3C3CCCCC3)N3CCCCCC3)c3nnnn3c2c1 (configuration not stated) | 80* | 1 | 0 | -80 | 0
COC(=O)COc1ccc(C2NC(=O)NC(c3ccccc3)=C2C(C)=O)cc1Br (configuration not stated) | 10 | 2 | -1 | -10 | -4
COc1ccc(NC(=O)NNC(=O)C(C)Oc2ccc3ccccc3c2)cc1OC (configuration not stated) | 10 | -1 | 0 | . | 2
CSc1nc2sc3c(c2c(=O)[nH]1)CCC(C)C3 (configuration not stated) | . | -3 | 0 | . | -6
Cc1ccccc1Cn1ccc(NC(=O)c2cc3nc(-c4ccco4)cc(C(F)(F)F)n3n2)n1 | 38 | -2 | 1 | -38 | 0
CCN(C(=O)CN1CCN(S(=O)(=O)c2cc(Cl)ccc2Cl)CC1)c1c(N)n(Cc2ccccc2)c(=O)[nH]c1=O | -2 | -4 | 0 | 2 | -2
Cc1cccc(CNC(=O)C(C)n2nc(C)c3c(C)n(-c4ccccc4)nc3c2=O)c1 (configuration not stated) | 27 | -3 | 0 | -27 | -1
CCCn1nnc(NC(=S)NC(=O)/C=C/c2ccc(Cl)cc2)n1 | -364 | -4 | -2 | 364* | 1
COc1ccc(C(=O)COC(=O)CCNS(=O)(=O)c2ccccc2)c(OC)c1 | 17 | 0 | 0 | -17 | 1
C[C@@H]1CN([C@H](C)CO)C(=O)c2cc(NC(=O)Cc3cn(C)c4ccccc34)ccc2O[C@H]1CN(C)S(=O)(=O)c1ccc(F)cc1 | 73* | -1 | 1 | -73 | .
COc1ccc(-c2nn(-c3ccccc3)cc2/C=C/C(=O)OCC(=O)Nc2ccc(C#N)cc2)cc1 | 87* | 1 | 0 | -87 | -7
